Reference: ChEMBL document CHEMBL2346576, “α-Selective glycosylation affords mucin-related GalNAc amino acids and diketopiperazines active on Trypanosoma cruzi” (Bioorg Med Chem, 2013)
Activity calls are given as the source filed them. The rule behind the calls is not given here.

Key:
[1] = test system: Trypanosoma cruzi; assay: (§1) Antitrypanosomal activity against amastigote form of Trypanosoma cruzi Tulahuen infected in african green monkey Vero cells assessed as decrease in number of intracellular parasites at 0.06 to 0.5 mM treated after removal of parasite on cell supernatant following 12 hrs of infection measured after 24 hrs by Giemsa staining based optical microscopy; type: functional, organism-based
Method in brief: (§2)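 Vero cells plated at 2×10^4/well on 8-well chamber slides; after 12 h infected with 2×10^5 trypomastigotes/well for 12 h, washed with PBS, then compound added for 24 h at 37 °C. Giemsa-stained, parasites per cell counted by light microscopy in at least 200 cells/well. Two independent experiments, each in triplicate.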

[2] = test system: Trypanosoma cruzi; assay: Antitrypanosomal activity against trypomastigote form of Trypanosoma cruzi Tulahuen expressing beta galactosidase infected in rhesus monkey LLC-MK2 cells assessed as inhibition of parasite viability treated at 24 hrs post-infection measured after 4 days by CPRG based colorimetric assay; type: functional, organism-based
Method in brief: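 LLC-MK2 cells at 2×10^3/well in phenol red-free RPMI, grown 24 h, infected with 1×10^4 Tulahuen-lacZ trypomastigotes. Compound added 24 h later at 0.5–0.0035 mM (8 concentrations). After 4 days, PBS with 0.5% Triton X-100 and 100 μM CPRG added; 4 h at 37 °C, absorbance 570 nm. IC50 from three independent experiments, each in duplicate.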

[3] = Inhibition of C-terminal truncated recombinant Trypanosoma cruzi trans-sialidase assessed as decrease in substrate MuNANA hydrolysis at 1 mM preincubated with enzyme for 10 mins prior to substrate addition measured after 10 mins by continuous fluorimetric assay
Method in brief: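 His-tagged 70 kDa recombinant enzyme retaining the catalytic N-terminal domain. Run in triplicate in phosphate buffer pH 7.4; enzyme and inhibitor (25 µL of 4.0 mM solution) preincubated 10 min at 26 °C. MuNANA then added to 0.1 mM final; fluorescence of released Mu read after 10 min (ex 360/em 460 nm). %I = 100×(1−Vi/V0); pyridoxal phosphate as control.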

[4] = Cytotoxicity against C57BL/6 mouse spleen cell assessed as cell death at 7.8 to 500 uM after 24 hrs by propidium iodide staining based flow cytometry; type: tissue-based
Method in brief: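 Spleen cells from C57BL/6 mice were dissociated, red cells lysed for 5 min (0.17 M Tris-HCl pH 7.5 : 0.16 M NH4Cl, 1:9), and cells grown in RPMI 1640 with 10% FBS and antibiotics at 5×10^5 cells/well with compounds for 24 h at 37 °C. The positive control was 0.5% Tween 20. Dead cells were stained with 10 µg/mL propidium iodide and counted by flow cytometry. Three independent experiments were run in duplicate.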

[5] = Inhibition of C-terminal truncated recombinant Trypanosoma cruzi trans-sialidase assessed as decrease in substrate MuNANA hydrolysis preincubated with enzyme for 10 mins prior to substrate addition measured after 10 mins by continuous fluorimetric assay
[6] = test system: Trypanosoma cruzi; assay: as §1, with “parasites” for “parasites at 0.06 to 0.5 mM”; type: functional, organism-based; method in brief: as §2

With `O=C(Cn1ccnc1[N+](=O)[O-])NCc1ccccc1` [BENZNIDAZOLE] the Activity [1] was “Active” and the IC50 [2] was 30 µM.

With `CC(=O)N[C@H]1[C@@H](OC[C@@H]2NC(=O)[C@H](CC(=O)O)NC2=O)O[C@H](CO)[C@H](O)[C@@H]1O` the inhibition [3] was 25%, the IC50 [2] was 282 µM and the Activity [4] was “Non-toxic”.

`CC(=O)N[C@H]1[C@@H](O[C@H](C)[C@H](N)C(=O)O)O[C@H](CO)[C@H](O)[C@@H]1O` gave an IC50 [5] of 320 µM, an inhibition [3] of 79% and an IC50 [2] greater than 500 µM. For the same compound, the Activity [4] was “Non-toxic”.

In the case of `CC(=O)N[C@H]1[C@@H](OC[C@H](N)C(=O)O)O[C@H](CO)[C@H](O)[C@@H]1O`, the inhibition [3] is reported as 57%, the IC50 [2] is reported as greater than 500 µM and the Activity [4] is reported as “Non-toxic”.

In the case of `CC(=O)N[C@H]1[C@@H](O[C@H](C)[C@@H]2NC(=O)[C@H](CC(=O)O)NC2=O)O[C@H](CO)[C@H](O)[C@@H]1O`, the Activity [6] is reported as “Dose-dependent effect”, the inhibition [3] is reported as 13% and the IC50 [2] is reported as 124 µM. The Activity [4] was “Non-toxic”.
